Measured values taken from ChEMBL document CHEMBL1145506, “Activation of inhibitors by sortase triggers irreversible modification of the active site” (J Biol Chem, 2007).
Calls of active or inactive are those of the source. The rule behind the calls is not given here.

B1: Sortase A (Staphylococcus aureus), Q9S446 (protein)
chain: MKKWTNRLMTIAGVVLILVAAYLFAKPHIDNYLHDKDKDEKIEQYDKNVKEQASKDKKQQAKPQIPKDKSKVAGYIEIPDADIKEPVYPGPATPEQLNRGVSFAEENESLDDQNISIAGHTFIDRPNYQFTNLKAAKKGSMVYFKVGNETRKYKMTSIRDVKPTDVGVLDEQKGKDKQLTLITCDDYNEKTGVWEKRKIFVATEVK

What was measured:
Bacillus anthracis = test: (§1) Inhibition of Bacillus anthracis sortase A; parameters: concentration or dose not given beside the values; conditions: concentration not given here
[1] = Inhibition of Bacillus anthracis sortase C
Papain (Carica papaya) = target: T1, Papain (Carica papaya) (UniProt P00784); test: Inhibition of Carica papaya papain; parameters: concentration or dose not given beside the values; conditions: concentration not given here
T1 sequence (whole entry): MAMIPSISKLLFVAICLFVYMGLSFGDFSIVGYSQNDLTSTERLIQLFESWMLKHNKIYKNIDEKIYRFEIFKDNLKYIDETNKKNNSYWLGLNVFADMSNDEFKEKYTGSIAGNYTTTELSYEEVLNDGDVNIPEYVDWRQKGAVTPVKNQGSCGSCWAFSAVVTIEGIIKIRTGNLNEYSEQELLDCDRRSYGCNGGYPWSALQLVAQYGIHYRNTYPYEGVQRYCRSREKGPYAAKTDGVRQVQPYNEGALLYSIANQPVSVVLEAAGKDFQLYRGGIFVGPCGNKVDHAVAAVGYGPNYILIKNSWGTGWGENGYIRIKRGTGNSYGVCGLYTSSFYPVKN

[2] = Inhibition of Bacillus anthracis sortase B
[3] = target: T2, Sortase A (Staphylococcus aureus) (UniProt Q9S446); test: Inhibition of Staphylococcus aureus sortase A at 10 ng
T2 sequence (whole entry): B1 chain
Summary of the method: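 Purified S. aureus SrtA (2 μM) preincubated with 10 ng compound in DMSO for 1 h at 25 °C. FRET substrate a-LPETG-d was then added to 2 μM in 5 mM CaCl2, 150 mM NaCl, 50 mM Tris-HCl pH 7.5, and incubated 24 h at 37 °C. Fluorescence read at ex 320/em 420 nm. Screened in duplicate; % inhibition = 100 − (well/plate positive-control mean ×100).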

Sortase A = target: T3, Sortase A (Staphylococcus aureus, UniProt Q9S446); test: (§2) Inhibition of Staphylococcus aureus sortase A
T3 sequence (Q9S446 whole entry): B1 chain

[4] = target: T2, Sortase A (Staphylococcus aureus); test: as §2
[5] = as §1
[6] = substrate: CN(C)CCC(=O)c1cccs1; conditions: Staphylococcus aureus; 50 uM
[7] = substrate: CN(C)CCC(=O)c1ccc(Cl)c(Cl)c1; conditions: Staphylococcus aureus; 200 uM

Molecule | inhibition (Bacillus anthracis) [%] | inhibition (Papain (Carica papaya)) [%] | inhibition [3] [%] | other results
CN(C)CCC(=O)c1ccc(Cl)c(Cl)c1 | 90.4 | 49.3 | 89.6 | IC50 [1]: 20 µM; IC50 [2]: 14 µM; IC50 (Sortase A): 15 µM; Ki (Sortase A): 15.7 µM
O=C(CCN1CCOCC1)c1ccc(F)cc1 | 89.1 | 46.6 | 47.2 | 
Cc1ccc(C(=O)CCN2CCOCC2)cc1 | 88.9 | 31.2 | 56.9 | 
CN(C)CCC(=O)c1cccc([N+](=O)[O-])c1 | 90.2 | 47.2 | 54.3 | 
CCOC(=O)N1CCN(CCC(=O)c2ccc(Br)cc2)CC1 | 90.7 | 48.5 | 80.2 | 
C=CC(O)c1cccs1 (racemic) |  |  |  | Activity [4]: inactive
O=C(CCNc1ccccc1)c1cccc([N+](=O)[O-])c1 | 87.3 | 34 | 66 | 
CC1CCCN(CCC(=O)c2ccc(Br)cc2)C1 (stereo not given) | 83.7 | 33.8 | 56.9 | 
CN(C)CCC(=O)c1cccs1 | 90.7 | 19.1 | 54.8 | IC50 [5]: 4.8 µM; IC50 [1]: 15 µM; IC50 [2]: 34 µM; IC50 (Sortase A): 47 µM; Ki (Sortase A): 93.2 µM
C=CC(=O)c1cccs1 |  |  |  | Ki (Sortase A): 69 µM
O=C(CCN1CCOCC1)c1ccc(Cl)cc1 | 90.6 | 50.4 | 84.4 | 
CN(C)CCC(=O)c1ccc(S(C)(=O)=O)cc1 | 91.3 | 37.1 | 69.8 | 
B1 |  |  |  | Km [6]: 5.8 µM; Vmax [6]: 88.8 s⁻¹; Km [7]: 5.91 µM; Vmax [7]: 58 s⁻¹
